Test results taken from ChEMBL document CHEMBL1149845, “Synthesis, cytotoxic activities and structure-activity relationships of topoisomerase I inhibitors: indolizinoquinoline-5,12-dione derivatives” (Bioorg Med Chem, 2008).

Key:
[1] = Cytotoxicity against human GLC82 cells after 2 days by MTT assay; type: functional, cell-based; settings: GLC82, 48 h
Method in brief: (§1)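 Cells grown in RPMI-1640 with 10% FBS, penicillin 100 U/mL and streptomycin 100 µg/mL at 37 °C, 5% CO2, passage 3–6. Exponential-phase cells seeded at 5 × 10⁴–1 × 10⁵ cells/ml, grown overnight, then exposed for 2 days to compounds predissolved in DMSO at selected concentrations. Viability read by MTT.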

NCI-H460 = assay: Cytotoxicity against human NCI-H460 cells after 2 days by MTT assay; type: functional, cell-based; settings: NCI-H460, 48 h; method in brief: as §1
HL-60 = assay: Cytotoxicity against human HL60 cells after 2 days by MTT assay; type: functional, cell-based; settings: HL-60, 48 h; method in brief: as §1
MCF7 = assay: Cytotoxicity against human MCF7 cells after 2 days by MTT assay; type: functional, cell-based; settings: MCF7, 48 h; method in brief: as §1
Bos taurus [2] = organism: Bos taurus; assay: Inhibition of calf thymus topoisomerase 1-mediated supercoiled plasmid DNA relaxation at 0.2 uM
Method in brief: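 Calf thymus TOP1 relaxation of 0.5 µg pBR322 in 20 µL buffer (20 mM Tris pH 7.5, 0.1 mM EDTA, 10 mM MgCl2, 50 µg/mL acetylated BSA, 100 mM KCl), compound from DMSO. Started by adding DNA, 30 min at 37 °C, stopped with loading buffer. 1% agarose gel in Tris-borate/EDTA at 5 V/cm, ethidium bromide stain. Supercoiled DNA quantified densitometrically.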

Bos taurus [3] = organism: Bos taurus; assay: Inhibition of calf thymus topoisomerase 1-mediated supercoiled plasmid DNA relaxation at 125 uM

| Structure (SMILES) | IC50 [1] [µM] | IC50 (NCI-H460) [µM] | IC50 (HL-60) [µM] | IC50 (MCF7) [µM] | inhibition (Bos taurus [2]) [%] | inhibition (Bos taurus [3]) [%] |
| --- | --- | --- | --- | --- | --- | --- |
| CCOC(=O)c1c2c(n3cccc(O)c13)C(=O)c1cccnc1C2=O | 23.8 | 23.3 | > 25 | > 25 | – | – |
| CCOC(=O)c1c2c(n3cccc(N)c13)C(=O)c1cccnc1C2=O | 23.5 | 19 | > 25 | > 25 | – | – |
| CCOC(=O)c1c2c(n3cccc(C)c13)C(=O)c1ncccc1C2=O | 1.83 | – | 0.22 | 14.5 | – | – |
| CCOC(=O)c1c2c(n3cccc(Br)c13)C(=O)c1ncccc1C2=O | < 0.25 | 2 | 9.32 | 10.3 | – | – |
| CC(=O)c1c2c(n3ccccc13)C(=O)c1ncccc1C2=O | < 0.25 | < 0.25 | 0.86 | 7.92 | – | – |
| Cc1c2c(n3ccccc13)C(=O)c1cccnc1C2=O | 21.5 | > 25 | > 25 | > 25 | – | – |
| O=C1c2cccnc2C(=O)c2c1cc1ccccn21 | 11.5 | 15.6 | 17 | > 25 | – | – |
| CC(=O)c1c2c(n3cccc(O)c13)C(=O)c1ncccc1C2=O | 19.5 | 24.9 | > 25 | 17.6 | – | – |
| CCOC(=O)c1c2c(n3cccc(N)c13)C(=O)c1ncccc1C2=O | 23.4 | 17.6 | 16.4 | 20.9 | – | – |
| CC(=O)c1c2c(n3cccc(Cl)c13)C(=O)c1ncccc1C2=O | 6.85 | 0.23 | 0.19 | 7.83 | – | – |
| CC(=O)c1c2c(n3cccc(N)c13)C(=O)c1cccnc1C2=O | 10.3 | 10.3 | 15.8 | > 25 | – | – |
| CCOC(=O)c1c2c(n3ccccc13)C(=O)c1ncccc1C2=O | < 0.25 | < 0.25 | 0.88 | 0.96 | – | – |
| CC(=O)c1c2c(n3cccc(F)c13)C(=O)c1cccnc1C2=O | 12.7 | 6.75 | 1.39 | 9.28 | – | – |
| Cc1c2c(n3ccccc13)C(=O)c1ncccc1C2=O | 14.2 | 12.2 | 12.5 | > 25 | – | – |
| CCOC(=O)c1c2c(n3cccc(F)c13)C(=O)c1ncccc1C2=O | < 0.25 | < 0.25 | 1.37 | 7.01 | – | – |
| CCOC(=O)c1c2c(n3ccccc13)C(=O)c1ccccc1C2=O | > 25 | – | > 25 | > 25 | – | – |

| Structure (SMILES) | IC50 [1] [µM] | IC50 (NCI-H460) [µM] | IC50 (HL-60) [µM] | IC50 (MCF7) [µM] | inhibition (Bos taurus [2]) [%] | inhibition (Bos taurus [3]) [%] |
| --- | --- | --- | --- | --- | --- | --- |
| CCOC(=O)c1c2c(n3cccc(C)c13)C(=O)c1cccnc1C2=O | 9.27 | – | 11.7 | > 25 | – | – |
| CCOC(=O)c1c2c(n3cccc(Br)c13)C(=O)c1cccnc1C2=O | 1.1 | 2.4 | 11.5 | 20.8 | – | – |
| CCOC(=O)c1c2c(n3ccccc13)C(=O)c1cccnc1C2=O | 2.4 | 1.9 | 14.5 | 6.38 | – | – |
| CC(=O)c1c2c(n3cccc(O)c13)C(=O)c1cccnc1C2=O | 16.3 | > 25 | > 25 | – | – | – |
| O=C1c2cc3ccccn3c2C(=O)c2cccnc21 | 16.7 | 12.3 | 14.7 | 20.2 | – | – |
| CCOC(=O)c1c2c(n3cccc(F)c13)C(=O)c1cccnc1C2=O | 1.7 | 1.2 | 5.51 | 6.2 | – | – |
| CCOC(=O)c1c2c(n3cccc(O)c13)C(=O)c1ncccc1C2=O | 7.2 | > 25 | > 25 | > 25 | – | – |
| CC(=O)c1c2c(n3cccc(N)c13)C(=O)c1ncccc1C2=O | 12.2 | > 25 | 22.3 | > 25 | – | – |
| CCOC(=O)c1c2c(n3cccc(Cl)c13)C(=O)c1ncccc1C2=O | < 0.25 | 2.1 | 6.52 | 7.37 | 5.8 | 100 |
| CC(=O)c1c2c(n3cccc(Cl)c13)C(=O)c1cccnc1C2=O | 16.1 | 1.5 | 2.2 | 16.1 | – | – |
| CC(=O)c1c2c(n3ccccc13)C(=O)c1cccnc1C2=O | 1.9 | 1.4 | 14.7 | 12.7 | – | – |
| CCOC(=O)c1c2c(n3cccc(Cl)c13)C(=O)c1cccnc1C2=O | 9.73 | 2.2 | 15.4 | 19.9 | – | – |
| CC(=O)c1c2c(n3cccc(F)c13)C(=O)c1ncccc1C2=O | 5.26 | < 0.25 | 0.17 | 2.31 | – | – |
| CC(=O)c1c2c(n3cccc(Br)c13)C(=O)c1cccnc1C2=O | 4.68 | 0.2 | 1.56 | 12.4 | – | – |
| CC[C@@]1(O)C(=O)OCc2c1cc1n(c2=O)Cc2cc3ccccc3nc2-1 | – | – | – | – | – | 81.3 |
| CC(=O)c1c2c(n3cccc(Br)c13)C(=O)c1ncccc1C2=O | 2.01 | 2.15 | 0.21 | 11.7 | – | – |
